Assay results gathered from unrelated publications.
UGT2B7: UDP-glucuronosyltransferase 2B7 (UGT2B7, Homo sapiens, UniProt P16662)

CC(C)n1cc(C#N)c2cc(-n3cc(C(=O)O)cn3)ccc21
Tmax (human, plasma; oral, 200 mg, single dose, fasted, healthy volunteers): 2.7 h

CC(=O)O[C@@H]1c2c(ccc3ccc(=O)oc23)OC(C)(C)[C@@H]1OC(=O)C1(C)OC1C (stereo partly drawn)
IC50 (RD; cell growth or viability, WST-1): 42.8 µM

C=C1CCC2C(C)(CO)C(=O)CCC2(C)C1CCC1=CCOC1=O (stereo not drawn)
inhibition (UGT2B7; enzyme activity, inhibitor; 100 µM): 94%

CC1(C)CC[C@]2(C)CC[C@]3(C)[C@H]4CC=C5[C@@H](CC[C@H](O)C5(C)C)[C@]4(C)CC[C@@]3(C)[C@@H]2C1
IC50 (RD; cell growth or viability, WST-1): 79.8 µM

COc1cc(OC)cc(N(CCNC(C)C)c2ccc3ncc(-c4cnn(C)c4)nc3c2)c1
Papp (LLC-PK1; Caco-2): 19.8 ×10⁻⁶ cm/s

CCOC(=O)CC1SC(=NN=Cc2ccc(OC)cc2)NC1=O (stereo not drawn)
CC50 (LLC-MK2; cell growth or viability, MTT; 96 h, pH 7.2): 399 µM

C[C@H](O)c1cc(C(=O)N[C@@H](C)Cn2ccc(-c3ccc(C#N)c(Cl)c3)n2)n[nH]1
IC50 (UGT2B7; enzyme activity, inhibitor; human, liver microsomes): > 100 µM

CCOC(=O)CC1SC(=NN=Cc2ccccc2OC)NC1=O (stereo not drawn)
CC50 (LLC-MK2; cell growth or viability, MTT; 96 h, pH 7.2): 539 µM

C/C=C(/C)C(=O)O[C@@H]1[C@H](OC(C)=O)c2c(ccc3ccc(=O)oc23)OC1(C)C
IC50 (RD; cell growth or viability, WST-1): 44.4 µM

CCOC(=O)CC1SC(=NN=Cc2ccc(O)c(OC)c2)NC1=O (stereo not drawn)
CC50 (LLC-MK2; cell growth or viability, MTT; 96 h, pH 7.2): 545 µM

C[C@@H](Nc1cc(F)cc(F)c1)c1cc(C(=O)N(C)C)cc2c(=O)cc(N3CCOCC3)oc12
Tmax (human, plasma; oral, 30 mg, patients): 1.53 h

CCOC(=O)CC1SC(=NN=Cc2cccc(Br)c2)NC1=O (stereo not drawn)
CC50 (LLC-MK2; cell growth or viability, MTT; 96 h, pH 7.2): 446 µM

C=C1CC[C@@H]2[C@](C)(CO)[C@H](O)CC[C@@]2(C)[C@@H]1C/C=C1/C(=O)OC[C@H]1O
inhibition (UGT2B7; enzyme activity, inhibitor; 100 µM, pH 7.4): 94%

CCOC(=O)CC1SC(=NN=Cc2ccccc2Cl)NC1=O (stereo not drawn)
CC50 (LLC-MK2; cell growth or viability, MTT; 96 h, pH 7.2): 229 µM

COc1cccc(OC)c1-c1cc(C(=O)NC2(C(=O)O)C3CC4CC(C3)CC2C4)nn1-c1ccc(C(=O)N(C)CCCN(C)CCCN(C)C(=O)CN2CCN(CC(=O)[O-])CCN(CC(=O)[O-])CCN(CC(=O)[O-])CC2)cc1C(C)C.[177Lu+3] (stereo not drawn)
tracer uptake (HT-29; liver; intravenous, 4 h, tumour-bearing): 3.1 %ID/g
